Test system: PCNA replication foci in NIH3T3 cells
Assay type: cell-based, murine
Settings: for Small foci (CFP-PCNA) / Large foci (CFP-PCNA) / Mid Foci (CFP-PCNA): CFP channel (CFP-PCNA) in cells co-expressing the hEXO1 protein, 50 co-transfected cells; for Small foci (CFP-PCNA): early S-phase foci; for Large foci (CFP-PCNA): late S-phase foci; for Mid Foci (CFP-PCNA): mid S-phase foci; for effect of expression on S-phase distribution: NIH3T3 cells co-expressing CFP-PCNA; for foci formation and co-localization with PCNA during S-phase: NIH3T3 cells co-transfected with CFP-PCNA, 24–48 h; for sub-cellular localization: NIH3T3 cells, confocal imaging
Method in brief: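 Murine NIH3T3 cells were kept in DMEM with 10% FBS and penicillin/streptomycin at 37 °C, 10% CO₂. Cells (2*10⁵ per glass-bottom dish) were seeded 24 h before ExGen500 co-transfection with 3 μg total plasmid (CFP-PCNA plus YFP fusion). Confocal imaging at 24–48 h. Co-transfected cells were counted and binned by pattern, e.g. "no foci" (diffuse CFP-PCNA, diffuse nuclear YFP).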

B1: YFP-hEXO1-Q788A;L791A: PIP-box mutant of YFP-hEXO1 (protein, UniProt Q9UQ84 1-846, looked up, variant Q788A L791A)
Exonuclease 1: MGIQGLLQFIKEASEPIHVRKYKGQVVAVDTYCWLHKGAIACAEKLAKGEPTDRYVGFCMKFVNMLLSHGIKPILVFDGCTLPSKKEVERSRRERRQANLLKGKQLLREGKVSEARECFTRSINITHAMAHKVIKAARSQGVDCLVAPYEADAQLAYLNKAGIVQAIITEDSDLLAFGCKKVILKMDQFGNGLEIDQARLGMCRQLGDVFTEEKFRYMCILSGCDYLSSLRGIGLAKACKVLRLANNPDIVKVIKKIGHYLKMNITVPEDYINGFIRANNTFLYQLVFDPIKRKLIPLNAYEDDVDPETLSYAGQYVDDSIALQIALGNKDINTFEQIDDYNPDTAMPAHSRSHSWDDKTCQKSANVSSIWHRNYSPRPESGTVSDAPQLKENPSTVGVERVISTKGLNLPRKSSIVKRPRSAELSEDDLLSQYSLSFTKKTKKNSSEGNKSLSFSEVFVPDLVNGPTNKKSVSTPPRTRNKFATFLQRKNEESGAVVVPGTRSRFFCSSDSTDCVSNKVSIQPLDETAVTDKENNLHESEYGDQEGKRLVDTDVARNSSDDIPNNHIPGDHIPDKATVFTDEESYSFESSKFTRTISPPTLGTLRSCFSWSGGLGDFSRTPSPSPSTALQQFRRKSDSPTSLPENNMSDVSQLKSEESSDDESHPLREEACSSQSQESGEFSLQSSNASKLSQCSSKDSDSEESDCNIKLLDSQSDQTSKLRLSHFSKKDTPLRNKVPGLYKSSSADSLSTTKIKPLGPARASGLSKKPASIQKRKHHNAENKPGLAIKANELWKNFGFKKDSEKLPPCKKPLSPVRDNIQLTPEAEEDIFNKPECGRVQRAIFQ
modifications: N-terminal YFP tag
  Small foci (CFP-PCNA): 22%
  Large foci (CFP-PCNA): 8%
  Mid Foci (CFP-PCNA): 18%
  effect of expression on S-phase distribution: no adverse effects on S-phase distribution
  foci formation and co-localization with PCNA during S-phase: unable to form nuclear foci and does not co-localize with PCNA, at any time point during S-phase

B2: YFP-hEXO1-Q154A;Y157A: putative PIP-box substitution variant of YFP-hEXO1 (protein, UniProt Q9UQ84 1-846, looked up, variant Q154A Y157A)
Exonuclease 1: MGIQGLLQFIKEASEPIHVRKYKGQVVAVDTYCWLHKGAIACAEKLAKGEPTDRYVGFCMKFVNMLLSHGIKPILVFDGCTLPSKKEVERSRRERRQANLLKGKQLLREGKVSEARECFTRSINITHAMAHKVIKAARSQGVDCLVAPYEADAALAALNKAGIVQAIITEDSDLLAFGCKKVILKMDQFGNGLEIDQARLGMCRQLGDVFTEEKFRYMCILSGCDYLSSLRGIGLAKACKVLRLANNPDIVKVIKKIGHYLKMNITVPEDYINGFIRANNTFLYQLVFDPIKRKLIPLNAYEDDVDPETLSYAGQYVDDSIALQIALGNKDINTFEQIDDYNPDTAMPAHSRSHSWDDKTCQKSANVSSIWHRNYSPRPESGTVSDAPQLKENPSTVGVERVISTKGLNLPRKSSIVKRPRSAELSEDDLLSQYSLSFTKKTKKNSSEGNKSLSFSEVFVPDLVNGPTNKKSVSTPPRTRNKFATFLQRKNEESGAVVVPGTRSRFFCSSDSTDCVSNKVSIQPLDETAVTDKENNLHESEYGDQEGKRLVDTDVARNSSDDIPNNHIPGDHIPDKATVFTDEESYSFESSKFTRTISPPTLGTLRSCFSWSGGLGDFSRTPSPSPSTALQQFRRKSDSPTSLPENNMSDVSQLKSEESSDDESHPLREEACSSQSQESGEFSLQSSNASKLSQCSSKDSDSEESDCNIKLLDSQSDQTSKLRLSHFSKKDTPLRNKVPGLYKSSSADSLSTTKIKPLGPARASGLSKKPASIQKRKHHNAENKPGLQIKLNELWKNFGFKKDSEKLPPCKKPLSPVRDNIQLTPEAEEDIFNKPECGRVQRAIFQ
modifications: N-terminal YFP tag
  Small foci (CFP-PCNA): 28%
  Large foci (CFP-PCNA): 0%
  Mid Foci (CFP-PCNA): 4%
  effect of expression on S-phase distribution: unable to detect replication foci in late S-phase
  foci formation and co-localization with PCNA during S-phase: to some extent are able to form S-phase foci in co-localization with PCNA

B3: YFP-hEXO1-Q285A;F288A: putative PIP-box substitution variant of YFP-hEXO1 (protein, UniProt Q9UQ84 1-846, looked up, variant Q285A F288A)
Exonuclease 1: MGIQGLLQFIKEASEPIHVRKYKGQVVAVDTYCWLHKGAIACAEKLAKGEPTDRYVGFCMKFVNMLLSHGIKPILVFDGCTLPSKKEVERSRRERRQANLLKGKQLLREGKVSEARECFTRSINITHAMAHKVIKAARSQGVDCLVAPYEADAQLAYLNKAGIVQAIITEDSDLLAFGCKKVILKMDQFGNGLEIDQARLGMCRQLGDVFTEEKFRYMCILSGCDYLSSLRGIGLAKACKVLRLANNPDIVKVIKKIGHYLKMNITVPEDYINGFIRANNTFLYALVADPIKRKLIPLNAYEDDVDPETLSYAGQYVDDSIALQIALGNKDINTFEQIDDYNPDTAMPAHSRSHSWDDKTCQKSANVSSIWHRNYSPRPESGTVSDAPQLKENPSTVGVERVISTKGLNLPRKSSIVKRPRSAELSEDDLLSQYSLSFTKKTKKNSSEGNKSLSFSEVFVPDLVNGPTNKKSVSTPPRTRNKFATFLQRKNEESGAVVVPGTRSRFFCSSDSTDCVSNKVSIQPLDETAVTDKENNLHESEYGDQEGKRLVDTDVARNSSDDIPNNHIPGDHIPDKATVFTDEESYSFESSKFTRTISPPTLGTLRSCFSWSGGLGDFSRTPSPSPSTALQQFRRKSDSPTSLPENNMSDVSQLKSEESSDDESHPLREEACSSQSQESGEFSLQSSNASKLSQCSSKDSDSEESDCNIKLLDSQSDQTSKLRLSHFSKKDTPLRNKVPGLYKSSSADSLSTTKIKPLGPARASGLSKKPASIQKRKHHNAENKPGLQIKLNELWKNFGFKKDSEKLPPCKKPLSPVRDNIQLTPEAEEDIFNKPECGRVQRAIFQ
modifications: YFP tag
  Small foci (CFP-PCNA): 34%
  Large foci (CFP-PCNA): 0%
  Mid Foci (CFP-PCNA): 0%
  effect of expression on S-phase distribution: unable to detect replication foci in late S-phase
  foci formation and co-localization with PCNA during S-phase: to some extent are able to form S-phase foci in co-localization with PCNA

B4: YFP-hEXO1-S598X: COOH-terminally truncated version of YFP-hEXO1 (protein, UniProt Q9UQ84 1-597, looked up, fragment)
chain: MGIQGLLQFIKEASEPIHVRKYKGQVVAVDTYCWLHKGAIACAEKLAKGEPTDRYVGFCMKFVNMLLSHGIKPILVFDGCTLPSKKEVERSRRERRQANLLKGKQLLREGKVSEARECFTRSINITHAMAHKVIKAARSQGVDCLVAPYEADAQLAYLNKAGIVQAIITEDSDLLAFGCKKVILKMDQFGNGLEIDQARLGMCRQLGDVFTEEKFRYMCILSGCDYLSSLRGIGLAKACKVLRLANNPDIVKVIKKIGHYLKMNITVPEDYINGFIRANNTFLYQLVFDPIKRKLIPLNAYEDDVDPETLSYAGQYVDDSIALQIALGNKDINTFEQIDDYNPDTAMPAHSRSHSWDDKTCQKSANVSSIWHRNYSPRPESGTVSDAPQLKENPSTVGVERVISTKGLNLPRKSSIVKRPRSAELSEDDLLSQYSLSFTKKTKKNSSEGNKSLSFSEVFVPDLVNGPTNKKSVSTPPRTRNKFATFLQRKNEESGAVVVPGTRSRFFCSSDSTDCVSNKVSIQPLDETAVTDKENNLHESEYGDQEGKRLVDTDVARNSSDDIPNNHIPGDHIPDKATVFTDEESYSFESSKFTRTI
modifications: N-terminal YFP tag
  foci formation and co-localization with PCNA during S-phase: none of the variant proteins were able to form foci or co-localize with PCNA during S-phase
  sub-cellular localization: strictly nuclear

B5: YFP-hEXO1-C508X: COOH-terminally truncated version of YFP-hEXO1 (protein, UniProt Q9UQ84 1-507, looked up, fragment)
chain: MGIQGLLQFIKEASEPIHVRKYKGQVVAVDTYCWLHKGAIACAEKLAKGEPTDRYVGFCMKFVNMLLSHGIKPILVFDGCTLPSKKEVERSRRERRQANLLKGKQLLREGKVSEARECFTRSINITHAMAHKVIKAARSQGVDCLVAPYEADAQLAYLNKAGIVQAIITEDSDLLAFGCKKVILKMDQFGNGLEIDQARLGMCRQLGDVFTEEKFRYMCILSGCDYLSSLRGIGLAKACKVLRLANNPDIVKVIKKIGHYLKMNITVPEDYINGFIRANNTFLYQLVFDPIKRKLIPLNAYEDDVDPETLSYAGQYVDDSIALQIALGNKDINTFEQIDDYNPDTAMPAHSRSHSWDDKTCQKSANVSSIWHRNYSPRPESGTVSDAPQLKENPSTVGVERVISTKGLNLPRKSSIVKRPRSAELSEDDLLSQYSLSFTKKTKKNSSEGNKSLSFSEVFVPDLVNGPTNKKSVSTPPRTRNKFATFLQRKNEESGAVVVPGTRSRFF
modifications: N-terminal YFP tag
  foci formation and co-localization with PCNA during S-phase: none of the variant proteins were able to form foci or co-localize with PCNA during S-phase
  sub-cellular localization: strictly nuclear

B6: hMLH1: fusion protein, CFP or YFP tagged MMR protein (protein)
chain: MSFVAGVIRRLDETVVNRIAAGEVIQRPANAIKEMIENCLDAKSTSIQVIVKEGGLKLIQIQDNGTGIRKEDLDIVCERFTTSKLQSFEDLASISTYGFRGEALASISHVAHVTITTKTADGKCAYRASYSDGKLKAPPKPCAGNQGTQITVEDLFYNIATRRKALKNPSEEYGKILEVVGRYSVHNAGISFSVKKQGETVADVRTLPNASTVDNIRSIFGNAVSRELIEIGCEDKTLAFKMNGYISNANYSVKKCIFLLFINHRLVESTSLRKAIETVYAAYLPKNTHPFLYLSLEISPQNVDVNVHPTKHEVHFLHEESILERVQQHIESKLLGSNSSRMYFTQTLLPGLAGPSGEMVKSTTSLTSSSTSGSSDKVYAHQMVRTDSREQKLDAFLQPLSKPLSSQPQAIVTEDKTDISSGRARQQDEEMLELPAPAEVAAKNQSLEGDTTKGTSEMSEKRGPTSSNPRKRHREDSDVEMVEDDSRKEMTAACTPRRRIINLTSVLSLQEEINEQGHEVLREMLHNHSFVGCVNPQWALAQHQTKLYLLNTTKLSEELFYQILIYDFANFGVLRLSEPAPLFDLAMLALDSPESGWTEEDGPKEGLAEYIVEFLKKKAEMLADYFSLEIDEEGNLIGLPLLIDNYVPPLEGLPIFILRLATEVNWDEEKECFESLSKECAMFYSIRKQYISEESTLSGQQSEVPGSIPNSWKWTVEHIVYKALRSHILPPKHFTEDGNILQLANLPDLYKVFERC
modifications: left off: GST, end not stated, kept
  foci formation and co-localization with PCNA during S-phase: unable to observe CFP-PCNA co-localized YFP-hMLH1 foci

From article PMC4586255 (DNA repair, 2010)
